HSF1 activator = HSF-1 activators, primary screen, NIH3T3-HGL cells, MG132 stress, luminescence, single point | NIH3T3-HGL HSF-1 luciferase reporter, 8 h; 100% = twice DMSO control signal | activation, % at 9 µM | hit rate 1.7% among 300,000;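 active = mean replicate activation of at least 50% with a set share of replicates each reaching 50%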;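 also: 0% = median of the neutral control wells and 100% = twice that signal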
HSP90 refold inh = HSP90 inhibitors, primary screen, cell lysate, luminescence; Heat shock protein HSP 90 (rabbit reticulocyte lysate; luciferase refolding); Rabbit reticulocyte lysate, luciferase refolding luminescence, 3 h; inhibition, % at 5.6 µM; hit rate 0.91% among 290,000; AID 1789, 2009;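 active = inhibition above the screen-wide mean plus 3 SD, computed separately per campaign, cut at about 16% in these data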;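 also: 0% = DMSO wells and 100% = 60 µM geldanamycin wells; inhibitors lower the luminescence because luciferase stays unfolded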
Lipid droplet = inhibitors of hepatocyte lipid droplet formation, primary screen, imaging, high-throughput imaging, BODIPY stain. AML12 mouse hepatocytes, oleate lipid droplets. inhibition, % at 6.5 µM. hit rate 0.4% among 240,000;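 active = lipid droplet intensity inhibited by at least 50%, with more than 500 cells counted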
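Material – mouse AML12 hepatocyte cell line, fixed after treatment · Compound dosing – one dose, 6.5 µM compound · Times – compound with oleate, overnight · Measured by – Image-based BODIPY and DAPI two-channel analysis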
HCV NS3 hel inh = inhibitors of HCV NS3 helicase, primary screen, biochemical, Cy5 molecular beacon fluorescence. Hepatitis C virus NS3 helicase. NS3 helicase DNA unwinding. inhibition, % at 10.9 µM. hit rate 0.56% among 290,000. AID 1800, 2009;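 active = inhibition above the mean of all tested compounds plus 3 SD, set per campaign, cut at about 35% in these data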;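 also: 0% = DMSO wells and 100% = thioflavine S control wells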
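Measured by: Cy5 fluorescence, 0 and 60 min reads / Assay system: NS3 helicase fragment of HCV / Control set: low DMSO, high thioflavine S at 110 µM / Times: 1 h reaction at 25 °C, ATP-initiated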
HSF1 inhib = HSF1 inhibitors in luciferase reporter cells, primary screen, cell-based, NIH3T3, luminescence. NIH3T3-HGL HSE-luciferase, MG132-induced, luminescence 8 h; stronger effect = lower value. activity change, negative = inhibition, % at 7.5 µM (by protocol). hit rate 0.77% among 300,000. AID 2098, 2009;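 active = more than half of replicate wells show activity change below -50%, luminescence cut by over half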;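 also: luciferase reports HSF-1 transcriptional activity via heat shock element; 0% = median of DMSO wells and -100% = zero luminescence signal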
* hit, by the source's call; · = no result given. Rows were chosen to be rich in hits. Some 3.8% of all compounds tested hit in one or more screens of this group.

SMILES | HSF1 activator | HSP90 refold inh | Lipid droplet | HCV NS3 hel inh | HSF1 inhib
Cc1cc(C)cc(OCC(O)CN2C(=O)NC(C)(C)C2=O)c1 (stereo not drawn) | 64* | -2 | · | 0 | 36
CCOC(=O)c1cccc(NC(=O)Cn2c(CC(=O)NC)nc3ccccc32)c1 | 101* | -2 | · | 4 | 85
CCOc1cc(C(=O)NC2=NCCS2)cc(OCC)c1OCC | 29 | -1 | -4 | -1 | 2
CC1Cc2ccccc2N1C(=O)CSc1nc2ccccc2s1 (stereo not drawn) | 56* | -1 | 14 | -1 | 19
O=C(/C=C/c1ccc(N2CCCCC2)c([N+](=O)[O-])c1)c1ccc(O)cc1 | 75* | -5 | · | -13 | 86
CSCCC(NC(=O)/C(=C/c1ccco1)NC(=O)c1ccco1)C(=O)O (stereo not drawn) | 6 | · | · | · | 7
CC(=O)N1c2ccc(S(=O)(=O)N(C)CC(=O)Nc3ccccc3C)cc2CC1C (stereo not drawn) | -70 | -3 | -5 | 0 | -61*
O=C(c1ccco1)N1CCN(C(=O)N2CCOCC2)CC1 | 71* | 2 | · | 1 | 30
CCc1nnc(N/N=C/c2cc(Br)c(O)cc2O)n1N | 57* | 7 | 2 | 3 | 40
O=C(NC1CCC1)C1CCC(=O)N(Cc2ccccc2F)C1 (stereo not drawn) | 6 | -2 | -2 | 7 | -4
O=C(COc1ccccc1)Nc1nccs1 | 35 | 10 | 6 | -5 | 20
COc1ccc(Cl)cc1NC(=O)CN(C)C(=O)Cc1ccsc1 | -5 | · | · | · | 3
C/C(CC(=O)Nc1ccc(Cl)c(Cl)c1)=N\NC(=O)Cc1ccccc1 | 19 | -4 | -3 | 3 | -5
Cc1ccc(/C=C/c2nc3ccccc3c(=O)[nH]2)cc1 | -18 | 14 | 5 | -2 | -25
O=c1[nH]cc(S(=O)(=O)N2CCN(c3cccc(Cl)c3)CC2)c(=O)[nH]1 | -13 | · | · | · | -14
O=C(CS(=O)c1ccc(C(F)(F)F)cc1[N+](=O)[O-])Oc1ccccc1 (stereo not drawn) | 238* | 7 | 6 | 20 | 172
COc1ccc(Nc2nc(-c3sc(NC(C)=O)nc3C)cs2)cc1 | -2 | 0 | -3 | 2 | -14
O=C(NC(=S)NCCC1=CCCCC1)c1ccc(Br)o1 | 3 | 0 | 6 | -12 | 7
COc1ccc(C(CNC(=O)c2ccc(NS(=O)(=O)c3ccc(F)c(C)c3)cc2)N2CCOCC2)cc1 (stereo not drawn) | 10 | · | · | · | 3
CN(Cc1ccccc1)C(=O)c1ccco1 | -52 | -1 | -2 | -1 | -31
CC(C)(C)c1cc(C(=O)NNC(=O)Nc2ccccc2)n(Cc2ccccc2)n1 | 7 | 4 | -5 | 4 | -4
COc1cc(/C=C2/NC(=O)NC2=O)cc(Br)c1OCc1ccc(C(=O)O)cc1 | 4 | -3 | 16 | 8 | -3
CCn1c(=O)cc(SCC(=O)N2CCN(C3CCCCC3)CC2)c2ccccc21 | 62* | 7 | -2 | -6 | 30
Cc1cc(N=Nc2ccc(Cl)cc2)cc(CN2CCOCC2)c1O | -18 | -1 | 41 | -10 | -3
O=C(OCCN1CCN(c2ncc(C(F)(F)F)cc2Cl)CC1)c1ccc(Cl)cc1 | -84 | -3 | -2 | 10 | -80*
SMILES | HSF1 activator | HSP90 refold inh | Lipid droplet | HCV NS3 hel inh | HSF1 inhib
CCOc1ccc(NC(=O)c2ccc(N3CC4CC(C3)c3cccc(=O)n3C4)c(NC(=O)CCN3CCOCC3)c2)cc1 (stereo not drawn) | 8 | -5 | 4 | -1 | 2
CCOC(=O)c1ccc(Nc2cnc3ccccc3n2)cc1 | 56* | -3 | 17 | -14 | 32
O=C(c1cccs1)N1N=C(c2ccccc2)CC1c1ccccc1O (stereo not drawn) | · | 4 | 3 | 7 | ·
Cn1cnc([N+](=O)[O-])c1S(=O)(=O)c1ccc(Cl)cc1 | 150* | 3 | -3 | 6 | 127
Cc1oc(=O)c(NC(=O)c2ccccc2)cc1C(=O)c1ccccc1 | 121* | -1 | · | 0 | 79
Nn1c(SCC(=O)NCc2ccccc2)nnc1C1CC1 | 52* | 0 | · | 4 | 12
COC(=O)c1ccc2nc(NC(=O)C(C)C)sc2c1 | 42 | 14 | -4 | -6 | 26
O=C(CSc1cccc2cccnc12)N1CCCC1 | 60* | -2 | 3 | -1 | 57
